Like-named read-outs stand apart in the source and are kept apart here.
Assays:
[1] = tested on: HSV-2; conditions: read-out: EC50 HSV-2; cell-based antiviral activity; cited from earlier work
[2] = tested on: HSV-1; assay: HSV replication inhibition assay, HSV-1 in Vero cells; assay type: cell-based, herpes simplex virus-1; conditions: for EC50: read-out: HSV-1 EC50 (μM) ± SD; for Selectivity CC50/EC50: Vero CC50 / HSV-1 EC50
How it was run: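 Confluent Vero monolayers (24-well) got compound in PBS with 2% newborn calf serum and 2 mM L-glutamine, in duplicate, plus clinical-isolate virus at 2 × 10^4 PFU per well, for 1 h at 37 °C. Washed, then compound in DMEM for 24 h. Non-toxic wells (phase-contrast check) were titred by plaque assay (methanol, Giemsa). EC50 used serial dilutions in 96-well format, three-parameter fit, bottom zero.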

[3] = tested on: HSV-1; conditions: read-out: EC50 HSV-1; cell-based antiviral activity; cited from earlier work
[4] = tested on: mutant of HSV-1 resistant to acyclovir (TK−); assay: Replication inhibition of acyclovir-resistant HSV-1 mutant; assay type: cell-based, herpes simplex virus-1; conditions: Fig. 2C
[5] = Cytotoxicity assay; assay type: cell-based; conditions: African green monkey, Vero cells
How it was run: (§1)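 Vero cells in 96-well plates in DMEM with 3% bovine growth serum and 3% newborn calf serum. Serial compound dilutions in medium with 1% DMSO were added 24 h after plating, in duplicate. After 24 or 48 h, MTS was added for 90 min and A490 read. CC50 came from a four-parameter variable-slope fit with bottom fixed at zero.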

[6] = tested on: Vero cells; assay: Cytotoxicity assay; assay type: cell-based; conditions: read-out: Vero CC50 (μM) ± SD, 48 h, MTS, 2 to 4 independent runs
How it was run: as §1

For `Nc1nc2c(ncn2COCCO)c(=O)[nH]1` [acyclovir], the EC50 [1] is listed as 1400 nM, the “inhibition of wild-type HSV-1” value ([2]; wild-type virus, Fig. 2C) is listed as “inhibited only the wild-type virus” and the EC50 [3] is listed as 170 nM. For the same compound, the “inhibition of ACV-resistant HSV-1” value [4] was “inhibited only the wild-type virus”.
With `Cc1cc(O)c(=O)c(O)cc1C(=O)Nc1ccc2ccc3cccc4ccc1c2c34` [compound 63, 4,6-Dihydroxy-2-methyl-5-oxo-N-(pyren-1-yl)cyclohepta-1,3,6-triene-1-carboxamide] the EC50 ([2]; Human alphaherpesvirus 1, Vero) was 0.244 ± 0.097 µM and the CC50 at 48 h [5] was 74200 ± 8700 nM.
With `Cc1cc(O)c(=O)c(O)cc1C(=O)N1CCc2cc(C3CCCCC3)ccc2C1` [compound 64, 4-(6-Cyclohexyl-1,2,3,4-tetrahydroisoquinoline-2-carbonyl)-2,7-dihydroxy-5-methylcyclohepta-2,4,6-trien-1-one] the EC50 ([2]; Human alphaherpesvirus 1, Vero) was 0.072 ± 0.021 µM, the “Selectivity CC50/EC50” value ([2]; listed as C00065) was 1050 and the CC50 at 48 h [5] was 75700 ± 5300 nM.
For `Cc1cc(O)c(=O)c(O)cc1C(=O)N1CCC2(CC1)C1CC3CC(C1)CC2C3` [compound 66, 2,7-Dihydroxy-4-methyl-5-(spiro[adamantane-2,4′-piperidine]-1′-carbonyl)cyclohepta-2,4,6-trien-1-one], the EC50 ([2]; Human alphaherpesvirus 1, Vero) was 0.296 ± 0.054 µM and the CC50 at 48 h [5] was 23700 ± 3800 nM.
With `Cc1cc(O)c(=O)c(O)cc1C(=O)NCC1(c2ccc(C(C)C)cc2)CCCC1` [compound 65, Dihydroxy-N-((1-(4-isopropylphenyl)cyclopentyl)methyl)-2-methyl-5-oxocyclohepta-1,3,6-triene-1-carboxamide] the “Selectivity CC50/EC50” value [2] was 302, the EC50 ([2]; Vero cells, 3 to 4 independent runs) was 0.306 ± 0.016 µM and the CC50 [6] was 92.5 ± 7.5 µM.

From article PMC10016935 (RSC Advances, 2023)
